Screening results deposited in PubChem BioAssay by Sanford-Burnham Center for Chemical Genomics.
Rows were chosen to be rich in hits. Some 2.3% of all compounds tested hit in one or more screens of this group.
MT1-MMP act inh = inhibitors of human MT1-MMP activation; HT1080 RFP-PRO-GFP cells, GFP/RFP ratio fluorescence, overnight; percent of plate control window, DMSO zero; 360,000 compounds, 0.061% hits; GFP/RFP ratio change, % at 20 µM; P50281; AID 651647;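 active = GFP/RFP ratio change of at least 30% with cell ATP level not reduced by more than half and red fluorescence within 50% of control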
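Material: RFP-PRO-GFP reporter HT1080 cells. Dosing: single-point 20 µM compound, 1% DMSO. Controls: DMSO and RFP-L50D-GFP cell wells. Timing: cells overnight before dosing, compound overnight, 37 °C, 5% CO2. Measure: GFP/RFP fluorescence ratio.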
SKN-1 inh = inhibitors of C. elegans SKN-1; C. elegans VP596 Pgst-4::GFP/RFP ratio, acrylamide-induced, 24 h; inhibition, % at 21.8 µM; 360,000 compounds, 0.49% hits; AID 624304;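 active = interference check ratio from 0.5 to 1.5 plus GFP to RFP signal ratio inhibition reaching or exceeding a fixed threshold, cut at about 30% in these data, passing the limit was not always enough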
DNMT1 inh = blocks human DNA methyltransferase DNMT1; inhibition (reported as % activation of signal), % at 10 µM; 360,000 compounds, 0.83% hits; AID 588458; P26358; DNMT1 molecular beacon, Hinp1I cleavage, fluorescence; in the data active = inhibition above about 50%
Target sequence (P26358 504-1616 limits assumed): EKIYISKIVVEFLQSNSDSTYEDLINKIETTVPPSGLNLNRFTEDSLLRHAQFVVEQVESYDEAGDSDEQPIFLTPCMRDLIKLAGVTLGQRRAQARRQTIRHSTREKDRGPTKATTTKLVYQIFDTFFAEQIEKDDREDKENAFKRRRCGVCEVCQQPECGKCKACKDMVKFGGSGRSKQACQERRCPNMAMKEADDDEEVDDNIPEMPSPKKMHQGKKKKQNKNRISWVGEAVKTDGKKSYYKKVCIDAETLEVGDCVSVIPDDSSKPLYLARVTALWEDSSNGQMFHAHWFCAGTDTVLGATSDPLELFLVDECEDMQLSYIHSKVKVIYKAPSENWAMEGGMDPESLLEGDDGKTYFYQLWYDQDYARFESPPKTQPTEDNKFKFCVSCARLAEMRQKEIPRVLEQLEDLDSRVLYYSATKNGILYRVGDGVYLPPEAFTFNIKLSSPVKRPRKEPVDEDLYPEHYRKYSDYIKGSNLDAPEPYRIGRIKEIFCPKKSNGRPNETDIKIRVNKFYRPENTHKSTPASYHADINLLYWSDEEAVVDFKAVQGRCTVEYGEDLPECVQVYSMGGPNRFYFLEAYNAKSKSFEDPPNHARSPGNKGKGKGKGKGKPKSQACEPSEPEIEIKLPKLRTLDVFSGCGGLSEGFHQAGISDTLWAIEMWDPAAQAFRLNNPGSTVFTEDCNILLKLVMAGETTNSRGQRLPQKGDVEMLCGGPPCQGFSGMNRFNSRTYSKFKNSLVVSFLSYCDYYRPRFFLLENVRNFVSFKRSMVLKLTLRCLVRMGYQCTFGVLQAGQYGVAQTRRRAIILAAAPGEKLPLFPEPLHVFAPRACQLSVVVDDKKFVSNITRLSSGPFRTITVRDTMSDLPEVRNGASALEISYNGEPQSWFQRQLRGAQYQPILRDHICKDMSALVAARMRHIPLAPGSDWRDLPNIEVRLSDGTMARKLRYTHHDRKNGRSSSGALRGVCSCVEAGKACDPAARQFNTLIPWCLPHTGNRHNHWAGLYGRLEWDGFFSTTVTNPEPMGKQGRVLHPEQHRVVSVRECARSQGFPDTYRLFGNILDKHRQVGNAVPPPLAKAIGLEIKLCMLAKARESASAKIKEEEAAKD
Rpn11 block = inhibitors of human proteasome Rpn11. O00487. human 26S proteasome, Ub4-pepOG fluorescence polarization; 20S core pre-blocked with epoxomicin. inhibition, % at 20 µM. 360,000 compounds, 0.59% hits. AID 588493;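 active = inhibition at 20 µM, scaled to each plate's controls, above about 33%, limit read from the data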
SUMO1-SIM PPI = SUMO1-SIM interaction modulation; P63165; SUMO1 binding to a labelled peptide, TR-FRET, 1 h; inhibition, % at 20 µM; 360,000 compounds, 0.33% hits; in the data active = inhibition above about 37%
CSN deneddyl inh = blocks human CSN-mediated cullin deneddylation | Purified CSN, SCF-Nedd8-OG deneddylation, fluorescence polarization | Q92905 | AID 651999 | 360,000 compounds, 0.38% hits | inhibition, % at 12.5 µM;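 active = pattern-corrected inhibition above about 35%, with an unprinted fluorescence ratio check between 0.5 and 1.5, limit read from the data, passing the limit was not always enough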;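 also: 0% = enzyme with substrate and 100% = substrate without enzyme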
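Assay system: purified human Csn5 enzyme expressed in HEK293T cells; Input: 0.24 nM Csn5 enzyme, final concentration; Reagent: 10 nM SCFSkp2-Nedd8OG; Compound dosing: 12.5 µM single point; Times: reaction 90 min, room temperature; Technique: fluorescence polarization readout.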
* hit, by the source's call.

Results for COc1cc(Cn2c3ccc(NC(=S)NCc4ccc(C)cc4)cc3c(=O)n2C)ccc1F ?
MT1-MMP act inh: -1; SKN-1 inh: -2; DNMT1 inh: -11; Rpn11 block: 4; SUMO1-SIM PPI: 1; CSN deneddyl inh: 0

How did CCC(=O)Nc1nc(CC(=O)Nc2ccccc2OC)cs1 do in these assays?
MT1-MMP act inh: 3; SKN-1 inh: 35*; DNMT1 inh: -3; Rpn11 block: 1; SUMO1-SIM PPI: 1; CSN deneddyl inh: 1

How did CC(=O)Nc1sc(/C(C#N)=C\c2cccc(Cl)c2)nc1-c1ccc(C)cc1 do in these assays?
MT1-MMP act inh: -2; SKN-1 inh: 35*; DNMT1 inh: -4; SUMO1-SIM PPI: -14; CSN deneddyl inh: 39

How did Cc1ccc2c(c1)c(C)c(C)n2CC(O)Cn1nnc2ccccc21 (stereo unspecified) do in these assays?
MT1-MMP act inh: 4; SKN-1 inh: 60*; DNMT1 inh: -5; Rpn11 block: 38; SUMO1-SIM PPI: -4; CSN deneddyl inh: 18

What do the screens show for `CC(=C/C(=O)O)/C=C/c1ccc(Cl)o1`?
MT1-MMP act inh: -4; SKN-1 inh: 11; DNMT1 inh: 106*; Rpn11 block: -10; SUMO1-SIM PPI: 2; CSN deneddyl inh: 23

How did COc1ccc(C(=O)NCCn2ccc3ccccc32)cc1 do in these assays?
MT1-MMP act inh: 6; SKN-1 inh: -3; DNMT1 inh: -8; Rpn11 block: -3; SUMO1-SIM PPI: -5; CSN deneddyl inh: -4

What do the screens show for `NC(=O)Cn1nnc(-c2ccc(CN3CCCCC3)cc2)n1`?
MT1-MMP act inh: 6; SKN-1 inh: 6; DNMT1 inh: 3; Rpn11 block: 7; SUMO1-SIM PPI: 58*; CSN deneddyl inh: 1

How did CCOC(=O)Nc1sc(C)nc1-c1ccccc1 do in these assays?
MT1-MMP act inh: 2; SKN-1 inh: 4; DNMT1 inh: 2; Rpn11 block: -5; SUMO1-SIM PPI: -2; CSN deneddyl inh: -2

How did CCCCCCCCN1C(=O)[C@H](CC(=O)NCc2ccc(C)o2)C[C@@]2(C(=O)OCC)CCC=C12 do in these assays?
MT1-MMP act inh: -3; SKN-1 inh: -4; SUMO1-SIM PPI: 5; CSN deneddyl inh: 6

What do the screens show for `C=CCOc1ccc2c(CC)cc(=O)oc2c1C`?
MT1-MMP act inh: -5; SKN-1 inh: 72*; DNMT1 inh: 7; Rpn11 block: 3; SUMO1-SIM PPI: 0; CSN deneddyl inh: -1

How did Cc1cc2nc(C(C)(C)C)c(Cc3cccc(F)c3)n2c(C)c1Br do in these assays?
MT1-MMP act inh: -1; SKN-1 inh: 3; DNMT1 inh: 14; Rpn11 block: 6; SUMO1-SIM PPI: 3; CSN deneddyl inh: -5

Results for CCCCCOc1ccccc1C(=O)NCCCC(=O)O ?
MT1-MMP act inh: 1; SKN-1 inh: -8; DNMT1 inh: 1; Rpn11 block: -2; SUMO1-SIM PPI: -2; CSN deneddyl inh: 1

How did CCCCCCCCN1C(=O)[C@H](CC(=O)NCc2ccccc2)C[C@@]2(C(=O)OC)CCCCC=C12 do in these assays?
MT1-MMP act inh: -1; SKN-1 inh: -5; SUMO1-SIM PPI: 3; CSN deneddyl inh: -1

What do the screens show for `COc1ccc(NC(=O)C2(C)CCN2C(=O)c2ccccc2CCc2ccccc2)cc1OC` (stereo unspecified)?
MT1-MMP act inh: 0; SKN-1 inh: -2; DNMT1 inh: -4; Rpn11 block: 4; SUMO1-SIM PPI: 2; CSN deneddyl inh: 3

Results for COC(=O)c1ccc(OCC(=O)Nc2nn(-c3ccccc3)nc2C(N)=O)cc1 ?
MT1-MMP act inh: 0; SKN-1 inh: 5; DNMT1 inh: -27; Rpn11 block: -6; SUMO1-SIM PPI: 50*; CSN deneddyl inh: -1

How did COc1ccc(CCN2C(=O)C=CC2=O)cc1OC do in these assays?
MT1-MMP act inh: 2; SKN-1 inh: 9; DNMT1 inh: 4; Rpn11 block: 0; SUMO1-SIM PPI: 21; CSN deneddyl inh: -2

How did CC1CC(=O)c2c(cc3c(-c4c(O)cc(O)c5c(O)c6c(cc45)OC(C)CC6=O)c(O)cc(O)c3c2O)O1 (stereo unspecified) do in these assays?
MT1-MMP act inh: -3; SKN-1 inh: 12; DNMT1 inh: 81*; Rpn11 block: 3; SUMO1-SIM PPI: 64*; CSN deneddyl inh: 59

Results for COc1cccc(C(=O)NC(=S)N2c3ccccc3CC2C)c1OC (stereo unspecified) ?
MT1-MMP act inh: 3; SKN-1 inh: 7; DNMT1 inh: 3; Rpn11 block: 3; SUMO1-SIM PPI: 43*; CSN deneddyl inh: -1

Results for CCOC(=O)C1=C(O)/C(=C/c2ccc(-c3ccccc3C(=O)O)o2)SC1=Nc1ccc(C)cc1 ?
MT1-MMP act inh: -103; SKN-1 inh: -24; DNMT1 inh: 23; SUMO1-SIM PPI: 6; CSN deneddyl inh: 50*

What do the screens show for `C[C@H](NC(=O)C1CCN(S(=O)(=O)c2ccccc2)CC1)C(=O)NCc1ccncc1`?
MT1-MMP act inh: -3; SKN-1 inh: -9; DNMT1 inh: 4; Rpn11 block: -1; SUMO1-SIM PPI: -1; CSN deneddyl inh: 2

How did CCOc1ccc2nc(N(CCN(C)C)C(=O)c3cc4ccccc4cc3OC)sc2c1 do in these assays?
MT1-MMP act inh: -4; SKN-1 inh: 38*; DNMT1 inh: 2; Rpn11 block: -2; SUMO1-SIM PPI: -6; CSN deneddyl inh: -4

How did N#C/C(=C\c1cccnc1)c1ccc(Br)cc1 do in these assays?
MT1-MMP act inh: -2; SKN-1 inh: 44*; DNMT1 inh: 1; Rpn11 block: 5; SUMO1-SIM PPI: -31; CSN deneddyl inh: -5

What do the screens show for `Cc1ccc(N=Cc2c(C)[nH]n(-c3ccccc3)c2=O)nc1`?
MT1-MMP act inh: 6; SKN-1 inh: 6; DNMT1 inh: -3; Rpn11 block: -1; SUMO1-SIM PPI: -18; CSN deneddyl inh: -2

How did COc1cc(/C=N/NC(=O)c2cc(O)cc(O)c2)ccc1OC(=O)c1ccccc1 do in these assays?
MT1-MMP act inh: 1; SKN-1 inh: -18; DNMT1 inh: 77*; Rpn11 block: 2; SUMO1-SIM PPI: 34; CSN deneddyl inh: 38

What do the screens show for `Cc1cccc(-n2nc3c(c2NC(=O)c2ccco2)CS(=O)C3)c1C` (stereo unspecified)?
MT1-MMP act inh: 2; SKN-1 inh: -10; DNMT1 inh: 3; Rpn11 block: 3; SUMO1-SIM PPI: 5; CSN deneddyl inh: 1

Results for CN(C)c1oc(-c2ccco2)nc1C#N ?
MT1-MMP act inh: 4; SKN-1 inh: 59*; DNMT1 inh: 2; Rpn11 block: 0; SUMO1-SIM PPI: -10; CSN deneddyl inh: -3
